Experimental data from ChEMBL document CHEMBL2057126, “Discovery of new inhibitors of Cdc25B dual specificity phosphatases by structure-based virtual screening” (J Med Chem, 2012).
Calls of active or inactive are those of the source. The calls are words filed in the database; no cut-off is given here.

Experiments:
[1] = Inhibition of Cdc25; design: species or system Homo sapiens
MCF7 [2] = assay: Cell cycle arrest in human MCF7 cells assessed as accumulation at G2/M phase at 200 uM after 24 hrs by propidium iodide staining-based flow cytometry (reference value: 9.4 +/- 0.04%); format: functional
[3] = biological target: T1, M-phase inducer phosphatase 1 (Homo sapiens) (UniProt P30304); assay: Inhibition of recombinant phosphatase activity of Cdc25A catalytic domain expressed in Escherichia coli BL21(DE3) using OMFP as substrate at 100 uM after 15 mins by fluorimetric assay
T1 sequence (whole entry): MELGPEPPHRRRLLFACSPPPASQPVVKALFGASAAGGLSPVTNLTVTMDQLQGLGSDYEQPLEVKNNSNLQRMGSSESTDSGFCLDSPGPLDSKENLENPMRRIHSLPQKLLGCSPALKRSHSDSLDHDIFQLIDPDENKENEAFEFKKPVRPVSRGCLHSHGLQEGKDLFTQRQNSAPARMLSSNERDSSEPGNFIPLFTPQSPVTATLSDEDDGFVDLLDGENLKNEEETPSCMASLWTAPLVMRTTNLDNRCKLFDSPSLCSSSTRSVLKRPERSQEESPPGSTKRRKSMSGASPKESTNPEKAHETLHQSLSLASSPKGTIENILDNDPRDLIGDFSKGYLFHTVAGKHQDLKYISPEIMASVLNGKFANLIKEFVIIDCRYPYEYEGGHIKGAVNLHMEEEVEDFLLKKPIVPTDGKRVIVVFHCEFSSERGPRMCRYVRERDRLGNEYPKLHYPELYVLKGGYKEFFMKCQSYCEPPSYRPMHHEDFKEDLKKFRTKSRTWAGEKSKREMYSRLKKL

[4] = biological target: T2, M-phase inducer phosphatase 1 (Homo sapiens, UniProt P30304); assay: Inhibition of recombinant phosphatase activity of Cdc25A catalytic domain expressed in Escherichia coli BL21(DE3) using OMFP as substrate by Lineweaver-Burk plot analysis
T2 sequence (P30304 whole entry): T1 sequence (whole entry)
Procedure, shortened: (§1)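 Purified recombinant Cdc25A catalytic domain; phosphatase activity measured as OMFP hydrolysis versus inhibitor concentration to derive IC50, with Ki calculated from kinetic measurements. Results are averages ± SD of three determinations.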

[5] = biological target: T3, M-phase inducer phosphatase 2 (Homo sapiens) (UniProt P30305); details: K562, 200 uM
T3 sequence (whole entry): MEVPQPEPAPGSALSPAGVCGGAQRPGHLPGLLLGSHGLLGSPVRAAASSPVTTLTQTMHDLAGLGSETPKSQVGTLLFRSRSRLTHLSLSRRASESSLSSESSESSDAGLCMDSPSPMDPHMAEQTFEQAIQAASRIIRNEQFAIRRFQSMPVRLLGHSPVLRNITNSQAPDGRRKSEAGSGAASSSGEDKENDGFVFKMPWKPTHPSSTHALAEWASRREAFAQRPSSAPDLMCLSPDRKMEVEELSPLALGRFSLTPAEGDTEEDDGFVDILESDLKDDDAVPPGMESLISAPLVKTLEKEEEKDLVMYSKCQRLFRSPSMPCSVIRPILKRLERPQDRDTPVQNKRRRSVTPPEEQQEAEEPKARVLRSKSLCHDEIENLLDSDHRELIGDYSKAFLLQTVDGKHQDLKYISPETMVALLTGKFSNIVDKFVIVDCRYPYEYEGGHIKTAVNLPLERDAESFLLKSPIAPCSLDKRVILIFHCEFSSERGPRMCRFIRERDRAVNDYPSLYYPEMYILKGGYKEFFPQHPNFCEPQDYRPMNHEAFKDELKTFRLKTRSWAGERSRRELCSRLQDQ

[6] = biological target: T3, M-phase inducer phosphatase 2 (Homo sapiens); assay: Inhibition of recombinant phosphatase activity of Cdc25B catalytic domain expressed in Escherichia coli BL21(DE3) using OMFP as substrate at 100 uM after 15 mins by fluorimetric assay
MCF7 [7] = assay: Cell cycle arrest in human MCF7 cells assessed as accumulation at G2/M phase at 200 uM after 48 hrs by propidium iodide staining-based flow cytometry (reference value: 21 +/- 0.04%); format: functional
[8] = biological target: T2, M-phase inducer phosphatase 1; assay: Inhibition of recombinant phosphatase activity of Cdc25A catalytic domain expressed in Escherichia coli BL21(DE3) using OMFP as substrate by spectrofluorimetric analysis; procedure, shortened: as §1
PC-3 = assay: Growth inhibition against human PC3 cells expressing Cdc25A-C assessed as cell viability at 200 uM after 72 hrs by MTS assay; format: functional, cell-based
Procedure, shortened: (§2)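 MCF-7 breast, PC-3 prostate and K562 leukaemia cells treated 72 h with inhibitor or DMSO vehicle control, then cell viability measured. Values are mean ± SD of three experiments; significance by Student's t test, p ≤ 0.05.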

[9] = biological target: T4, M-phase inducer phosphatase 3 (Homo sapiens) (UniProt P30307); assay: Inhibition of recombinant phosphatase activity of Cdc25C catalytic domain expressed in Escherichia coli BL21(DE3) using OMFP as substrate at 100 uM after 15 mins by fluorimetric assay
T4 sequence (whole entry): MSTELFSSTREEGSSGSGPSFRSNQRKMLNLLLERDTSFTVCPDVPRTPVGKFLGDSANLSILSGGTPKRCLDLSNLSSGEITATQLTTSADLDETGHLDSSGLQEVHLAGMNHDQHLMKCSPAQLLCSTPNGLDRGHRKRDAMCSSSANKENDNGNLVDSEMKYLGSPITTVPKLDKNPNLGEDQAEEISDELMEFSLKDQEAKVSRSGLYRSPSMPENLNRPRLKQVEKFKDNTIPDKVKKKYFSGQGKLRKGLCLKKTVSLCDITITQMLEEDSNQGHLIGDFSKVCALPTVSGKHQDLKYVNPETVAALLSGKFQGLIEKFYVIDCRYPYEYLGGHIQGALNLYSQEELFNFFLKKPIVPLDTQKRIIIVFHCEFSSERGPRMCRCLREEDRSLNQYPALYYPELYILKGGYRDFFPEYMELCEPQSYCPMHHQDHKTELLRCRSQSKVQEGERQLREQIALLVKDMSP

MCF7 [10] = assay: Cell cycle arrest in human MCF7 cells assessed as accumulation at G1 phase at 200 uM after 24 hrs by propidium iodide staining-based flow cytometry (reference value: 81.3 +/- 0.01%); format: functional
[11] = biological target: T3, M-phase inducer phosphatase 2 (Homo sapiens); assay: (§3) Inhibition of recombinant phosphatase activity of Cdc25B catalytic domain expressed in Escherichia coli BL21(DE3) using OMFP as substrate by spectrofluorimetric analysis
[12] = biological target: T5, M-phase inducer phosphatase 2 (Homo sapiens, UniProt P30305); assay: as §3
T5 sequence (P30305 whole entry): T3 sequence (whole entry)

MCF7 [13] = assay: Cell cycle arrest in human MCF7 cells assessed as accumulation at S phase at 200 uM after 48 hrs by propidium iodide staining-based flow cytometry (reference value: 14.5 +/- 0.01%); format: functional
MCF7 [14] = assay: Cell cycle arrest in human MCF7 cells assessed as accumulation at G1 phase at 200 uM after 48 hrs by propidium iodide staining-based flow cytometry (reference value: 64.5 +/- 0.02%); format: functional
K562 = assay: Growth inhibition against human K562 cells expressing Cdc25A-C assessed as cell viability at 200 uM after 72 hrs by MTS assay; format: functional, cell-based; procedure, shortened: as §2
MCF7 [15] = assay: Cell cycle arrest in human MCF7 cells assessed as accumulation at S phase at 200 uM after 24 hrs by propidium iodide staining-based flow cytometry (reference value: 9.35%); format: functional
MCF7 [16] = assay: Growth inhibition against human MCF7 cells expressing Cdc25A-C assessed as cell viability at 200 uM after 72 hrs by MTS assay; format: functional, cell-based; procedure, shortened: as §2
[17] = biological target: T5, M-phase inducer phosphatase 2; assay: Competitive inhibition of recombinant phosphatase activity of Cdc25B catalytic domain expressed in Escherichia coli BL21(DE3) using OMFP as substrate by Lineweaver-Burk plot analysis

For `Cc1nc2c(s1)C(=O)C=C(NCCCN(C)CCCNC1=CC(=O)c3nc(-c4cc(F)ccc4F)oc3C1=O)C2=O`, the IC50 [1] was 0.02 µM.

`O=C(O)c1ccc(C(=O)c2ccccc2C(=O)O)cc1C(=O)O` showed an Activity (MCF7 [2]) of 26.6%, an inhibition [3] of 80% and a Ki [4] of 2.3 µM. The inhibition [5] was “Active”, the inhibition [6] was 80% and the Activity (MCF7 [7]) was 1.4%. The IC50 [8] was 6 µM, the “growth inhibition (GI)” value (PC-3) was “Active” and the inhibition [9] was 63%. The Activity (MCF7 [10]) was 59.1%, the inhibition [11] was “Dose-dependent effect” and the IC50 [12] was 17.5 µM. The Activity (MCF7 [13]) was 1.6%, the Activity (MCF7 [14]) was 97% and the “growth inhibition (GI)” value (K562) was “Active”. For the same compound, the Activity (MCF7 [15]) was 14.1%, the “growth inhibition (GI)” value (MCF7 [16]) was “Active” and the Ki [17] was 5.3 µM.
